Here are results for one compound from ChEMBL document CHEMBL5346932, “Structure-activity relationships of actively FhuE transported rifabutin derivatives with potent activity against Acinetobacter baumannii” (Eur J Med Chem, 2023).

The subject of data set [1] is Acinetobacter baumannii. Kind of data set: Antibacterial activity against Acinetobacter baumannii HUMC1 cultured in iron-limited RPMI medium supplemented with 10% FCS assessed as inverse MIC incubated for 20 hrs by CLSI based microbroth dilution method. Type of data set: functional. In outline:
(§1)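 CLSI broth microdilution in RPMI 1640 + 10% FCS in place of CAMHB. Compounds in 2-fold dilution series; inoculum 5×10^5 CFU/mL. Plates held static at 35 °C for 20 h. MIC read visually as the lowest concentration with no visible growth. […] is the reciprocal of this MIC.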
(In general: In broth dilution the organism is exposed to a series of concentrations in liquid medium.)

Data set [2] is described as follows: Drug accumulation in wild type Acinetobacter baumannii HUMC1 cultured in iron-limited RPMI medium supplemented with 10% FCS at 0.002 to 0.02 uM incubated for 10 mins by LC-MS/MS analysis. Type of data set: ADME. As to conditions: dose 0.002-0.02 µM. In outline: (§2)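 5 mL of suspension was dosed from DMSO stocks (0.002–5 mM) and shaken at 150 rpm for 10 min at 37 °C. Cells were pelleted, washed, and lysed (sucrose/EDTA). LC-MS/MS MRM quantitation used caffeine-normalized standard curves in spiked lysate. Reported as amount per 5 mL; n≥2 independent replicates.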

Data set [3] can be described thus: Drug accumulation in Acinetobacter baumannii HUMC1 cultured in iron-limited RPMI medium supplemented with 10% FCS measured per 5 ml of culture medium at 0.05 uM incubated for 10 mins by LC-MS/MS analysis. Type of data set: ADME. In outline: as §2
Data set [4] can be described thus: Drug accumulation in Acinetobacter baumannii HUMC1 harboring fhuE deletion mutant cultured in iron-limited RPMI medium supplemented with 10% FCS at 0.5 to 5 uM incubated for 10 mins by LC-MS/MS analysis. It counts as ADME. As to conditions: dose 0.5-5 µM. In outline:
(§3)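 5 mL suspension dosed from DMSO stocks (0.002–5 mM), 10 min at 37 °C, 150 rpm. Cells pelleted, washed in TBS and sucrose buffers, lysed, extracted with formic acid/CH3CN/CH3OH. LC-MS/MS MRM quantification against spiked-matrix standards, caffeine internal standard. Reported as ng per 5 mL suspension; n ≥ 2 independent replicates, mean ± SEM.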

The subject of data set [5] is Acinetobacter baumannii. Kind of data set: Antibacterial activity against Acinetobacter baumannii HUMC1 cultured in RPMI 1640 medium supplemented with 10% FCS assessed as bacterial growth inhibition incubated for 20 hrs by CLSI based microbroth dilution method. As to conditions: Acinetobacter baumannii, HUMC1, 20 h, read-out: MIC. It counts as functional. In outline: as §1

A short description of data set [6]: Inhibition of transcription in Acinetobacter baumannii HUMC1 using pVT784 as reporter plasmid preincubated for 30 mins followed by reporter plasmid addition and measured after 60 mins by Nano-Glo luciferase assay. It counts as functional. In outline:
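Cell-free transcription/translation used A. baumannii HUMC1 extract at 1.2 mg/mL, with extract from 2xYT+P culture after a run-off step and dialysis at pH 8.2. Compound was preincubated with extract for 30 min on ice. Reporter plasmid (0.5 nM) was then added and luminescence read after 60 min at 25 °C. Compounds were tested at 8 to 0.002 mg/L in triplicate. IC50 was fit from no-compound-normalized signal.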

Data set [7] can be described thus: Drug accumulation in cytoplasm of Acinetobacter baumannii HUMC1 cultured in iron-limited RPMI medium supplemented with 10% FCS at 0.005 uM incubated for 10 mins by LC-MS/MS analysis. Type of data set: ADME, subcellular. The procedure, abridged:
(§4)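 The periplasm was released by cold 0.5 mM MgSO4 shock. Cells were then sonicated and DNase-treated, and a 30000 g spin separated cytoplasm from the membrane pellet. Fractions were quantified by LC-MS/MS against standard curves. Reported as ng per 5 mL; n = 4 in duplicate.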

Data set [8] is described as follows: Drug accumulation in Acinetobacter baumannii HUMC1 harboring fhuE deletion mutant cultured in iron-limited RPMI medium supplemented with 10% FCS at <0.02 uM incubated for 10 mins by LC-MS/MS analysis. Type of data set: ADME. As to conditions: BLD = below limit of detection. The procedure, abridged:
as §3

The nature of data set [9]: Drug accumulation in Acinetobacter baumannii HUMC1 cultured in iron-limited RPMI medium supplemented with 10% FCS measured per 5 ml of culture medium at 0.005 uM incubated for 10 mins by LC-MS/MS analysis. It counts as ADME. The procedure, abridged: as §4
The nature of data set [10]: Drug accumulation in wild type Acinetobacter baumannii HUMC1 cultured in iron-rich CAMHB media at >=0.05 uM incubated for 10 mins by LC-MS/MS analysis. Type of data set: ADME. In outline: as §2
The nature of data set [11]: Drug accumulation in periplasm of Acinetobacter baumannii HUMC1 cultured in iron-limited RPMI medium supplemented with 10% FCS at 0.005 uM incubated for 10 mins by LC-MS/MS analysis. It counts as ADME, subcellular. The procedure, abridged:
as §4

For another data set, the system named is Staphylococcus aureus. As to the kind of experiment: Antibacterial activity against Staphylococcus aureus USA300 UAMS-1625 assessed as bacterial growth inhibition incubated for 20 hrs by CLSI based microbroth dilution method. Type of data set: functional. The procedure, abridged:
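CLSI broth microdilution in CAMHB against S. aureus USA300 UAMS-1625. Compounds in 2-fold dilution series; inoculum 5×10^5 CFU/mL. Incubated without shaking at 35 °C for 20 h. MIC read visually as the lowest concentration preventing visible growth. Fold changes are relative to the rifabutin MIC.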

Data set [12] is described as follows: Drug accumulation in cytoplasm of Acinetobacter baumannii HUMC1 cultured in iron-limited RPMI medium supplemented with 10% FCS measured per 5 ml of culture medium at 0.005 uM incubated for 10 mins by LC-MS/MS analysis. Type of data set: ADME, subcellular. In outline:
as §4

Data set [13] has as its system Acinetobacter baumannii. Kind of data set: Antibacterial activity against Acinetobacter baumannii HUMC1 harboring FhuE deletion mutant assessed as bacterial growth inhibition incubated for 20 hrs by CLSI based microbroth dilution method. It counts as functional. The procedure, abridged:
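Microbroth dilution per CLSI in RPMI 1640 + 10% FCS (in place of CAMHB). Compounds as 2-fold serial dilutions; inoculum 5×10^5 CFU/mL of previously described HUMC1-derived mutant strains. Incubated static at 35 °C for 20 h. MIC read visually as lowest concentration preventing visible growth.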

Data set [14] in a line: Drug accumulation in periplasm of Acinetobacter baumannii HUMC1 cultured in iron-limited RPMI medium supplemented with 10% FCS measured per 5 ml of culture medium at 0.005 uM incubated for 10 mins by LC-MS/MS analysis. Type of data set: ADME, subcellular. In outline: as §4
The nature of data set [15]: Drug accumulation in Acinetobacter baumannii HUMC1 harboring fhuE deletion mutant cultured in iron-rich CAMHB media at <0.02 uM incubated for 10 mins by LC-MS/MS analysis. Type of data set: ADME. As to conditions: BLD = below limit of detection. The procedure, abridged: as §3
Data set [16] in a line: Drug accumulation in membrane of Acinetobacter baumannii HUMC1 cultured in iron-limited RPMI medium supplemented with 10% FCS at 0.005 uM incubated for 10 mins by LC-MS/MS analysis. Type of data set: ADME, cell membranes. The procedure, abridged:
as §4

A short description of data set [17]: Drug accumulation in membrane of Acinetobacter baumannii HUMC1 cultured in iron-limited RPMI medium supplemented with 10% FCS measured per 5 ml of culture medium at 0.005 uM incubated for 10 mins by LC-MS/MS analysis. Type of data set: ADME, cell membranes. The procedure, abridged:
as §4

Data set [18] is described as follows: Drug accumulation in Acinetobacter baumannii HUMC1 harboring fhuE deletion mutant cultured in iron-rich CAMHB media at 0.5 to 5 uM incubated for 10 mins by LC-MS/MS analysis. Type of data set: ADME. As to conditions: dose 0.5-5 µM. In outline: as §3

≈ marks a conversion by molar mass, not a printed value. Bounds are passed on as bounds.

On to `CO[C@H]1/C=C/O[C@@]2(C)Oc3c(C)c(O)c4c(c3C2=O)C2=NC3(CCN(CC(C)C)CC3)NC2=C(NC(=O)/C(C)=C\C=C\[C@H](C)[C@H](O)[C@@H](C)[C@@H](O)[C@@H](C)[C@H](OC(C)=O)[C@@H]1C)C4=O` [RIFABUTIN], for which the 1/MIC in the data set on Acinetobacter baumannii [1] came to 1000 L/mg. The Drug uptake entry was “Active” in [2]; 36.08 pmol in data set [3]; “Active” in data set [4]; 79% in data set [7]; “Bld” in data set [8]; 12.44 ng in data set [9]. Besides, the Drug uptake entry in data set [10] is listed as “Active”; in [11] it was less than 1%; in data set [12], 0.02 ng; in data set [14] it was 2.66 ng; in [15] it was “Bld”; in [16], 20%. Further, the Drug uptake in [17] is 0.69 ng; in data set [18], “Active”. Moreover, the MIC with Acinetobacter baumannii [5] turned out to be 0.001 µg/mL (≈ 0.00118 µM); with Staphylococcus aureus, 0.016 µg/mL (≈ 0.0189 µM); in the data set with Acinetobacter baumannii [13], 0.5 µg/mL (≈ 0.59 µM). This compound also displayed an IC50 in [6] of 0.07 µg/mL (≈ 0.0826 µM).

Broadly, the MIC is the smallest concentration in the dilution series that meets the test's criterion for growth inhibition. One may read the IC50 as the concentration needed to halve the response being measured. Higher therefore signals weaker potency.
